Measured values as given in publication PMC3556183 (Journal of neuroendocrinology, 2013).
Ends that are not written are not given here.

Experiments:
[1] = tested on: pituitary and ovary cell membranes; assay: Preliminary binding of phoenixin-20 to pituitary and ovary cell membranes; parameters: species or system rat; conditions: data not shown; for displacement of phoenixin-20 binding: pituitary and ovary cell membranes, female rat donors
[2] = tested on: dispersed pituitary cells from random cycle, female donors; assay: Dynamic; type: cell-based, rat; conditions: 1000nM phoenixin-20 for 24 hours
Outline: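 Rat anterior pituitary cells from random-cycle females, trypsin-dispersed (0.1%), cultured 48 h at 37°C in MEM with 10% horse serum. Pretreated 24 h with medium or 1000nM amidated 20-residue peptide, resuspended in M199/0.1% BSA/bacitracin/20 mM HEPES; ~2 million cells perifused on Bio-Gel P2 columns (0.05 ml/min). Peptide present throughout. 5-min fractions: basal, 10 nM GnRH 50 min, medium 50 min, 60 mM KCl 10 min, medium 40 min. LH by RIA (RP-3 standards); mean ± SEM.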

cFos = assay: RT-PCR of cFos message in alphaT3-1 gonadotroph cells; type: cell-based, mouse; conditions: alphaT3-1 cells; not shown
[3] = tested on: Antibodies used in the EIA; assay: Cross-reactivity of the antibodies used in the phoenixin EIA; type: binding
male pituitary cells = assay: LH release from similarly prepared male pituitary cells; type: cell-based, rat; conditions: Supplemental Figure 2
GnRH receptor [4] = assay: RT-PCR of GnRH receptor message in alphaT3-1 gonadotroph cells; type: cell-based, mouse; conditions: alphaT3-1 cells; normalized to GAPDH; Figure 3E
Outline: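 Mouse αT3-1 gonadotroph cells were exposed to the peptide. RNA was reverse-transcribed using oligo d(T) and MMLV reverse transcriptase. GnRH receptor message was quantified by SYBR Green real-time PCR with primer efficiencies >85%, using the delta delta Ct method with GAPDH normalisation. Groups were compared by t test.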

PNX antiserum = conditions: rabbit polyclonal antiserum; ref Phoenix Pharmaceuticals, Inc; cited from earlier work
[5] = tested on: dispersed, primary rat pituitary cultures; assay: Static incubation of dispersed anterior pituitary cells, hormone release; type: cell-based; conditions: for GnRH-stimulated LH release: female pituitary cultures, overnight (24-hour) pretreatment, then GnRH for one hour, Figure 3A and B
Outline: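 Rat anterior pituitary cells were trypsin-dispersed and cultured 48 h in tubes (MEM, 10% horse serum, 37°C). Cultures were pretreated 24 h with medium or peptide fragments. Medium was replaced by M199 with 0.1% BSA, 2×10⁻⁵ M bacitracin and 20 mM HEPES, with the same pretreatment. Cells were incubated 30 or 60 min at 37°C ± GnRH, and the incubation was ended by centrifugation. LH was measured by RIA (RP-3 standards) as mean ± SEM.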

GnRH receptor [6] = assay: RT-PCR of GnRH receptor mRNA in dispersed primary pituitary cell cultures; type: cell-based, rat
Outline: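 Dispersed primary rat anterior pituitary cultures were pretreated overnight with the peptide: male cultures with or without GnRH, female cultures without GnRH. RNA was extracted and reverse-transcribed with oligo d(T) and MMLV RT. SYBR Green real-time PCR was run with primer efficiencies >85%. Changes were calculated by delta delta Ct, normalised to HPRT-1, and compared by t test.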

**Q.** Which “displacement of phoenixin-20 binding” value [1] does the source give for “urocortin (DNPSLSIDLTFHLLRTLLELARTQSQRERAEQNRIIFDSV; ends and bridges not checked; UniProt P55089 83-122, looked up)” here?
**A.** not displaced

**Q.** For “phoenixin-20: 20 amino acid amidated form of phoenixin (AGIVQEDVQPPGLKVWSDPF-NH2; UniProt C0HLM6 47-66, looked up)”, which “LH release when GnRH was included in the perifusate” value ([2]; 10 nM GnRH, Figure 3C) is on record?
**A.** significantly enhanced

**Q.** And the “basal LH release during perifusion” value ([2]; then perifusion columns, no GnRH)?
**A.** did not alter

**Q.** What about the cFos message (cFos) of the same substance?
**A.** failed to attain significance

**Q.** What about the “cross-reaction with the antibodies used in the EIA” value (from here on “cross-reaction”) [3] of the same substance?
**A.** 100%

**Q.** What about the “specific binding to pituitary and ovary cell membranes” value ([1]; tissues from female rat donors, preliminary experiments) of the same substance?
**A.** bound specifically

**Q.** And the “LH release compared to medium alone” value (male pituitary cells)?
**A.** no differences

**Q.** What about the GnRH receptor message (GnRH receptor [4]) of the same substance?
**A.** increase

**Q.** What about the “cross-reactivity with PNX antiserum in radioimmunoassay” value (PNX antiserum) of the same substance?
**A.** 100%

**Q.** And the “GnRH-stimulated LH release” value [5]?
**A.** potentiated

**Q.** What about the “ability of GnRH to upregulate the expression of GnRH receptor” value (GnRH receptor [6]; dispersed male anterior pituitary cell cultures, overnight pretreatment, Figure 3D) of the same substance?
**A.** potentiated

**Q.** With DVQPPGLKVWSDPF-NH2 [phoenixin-14] as the substance, how does the “cross-reaction” value [3] read?
**A.** 100%

**Q.** What about the “cross-reactivity with PNX antiserum in radioimmunoassay” value (PNX antiserum) of the same substance?
**A.** 100%

**Q.** And the “GnRH-stimulated LH release” value [5]?
**A.** potentiated

**Q.** For “angiotensin II (DRVYIHPF; Angiotensin-2; UniProt P01019 25-32, looked up) [reference compound]”, which “cross-reaction” value [3] is on record?
**A.** 0%

**Q.** Which “basal release of LH, ACTH, prolactin, growth hormone, or TSH” value ([5]; dispersed, primary rat pituitary cultures, data not shown) does the source give for phoenixin here?
**A.** did not alter

**Q.** What about the “GnRH receptor messenger RNA” value (GnRH receptor [6]; dispersed pituitary cultures pretreated with phoenixin, medium alone, Figure 3D) of the same substance?
**A.** increased

**Q.** And the “GnRH receptor expression in the absence of GnRH” value (GnRH receptor [6]; primary pituitary cell cultures from female donors, Figure 3G)?
**A.** significantly increased

**Q.** With “gonadotropin releasing hormone [gonadotropin-releasing hormone]” as the substance, how does the “displacement of phoenixin-20 binding” value [1] read?
**A.** not displaced
